Reference: the array DNA melting data of Ke et al. (doi:10.1101/2024.01.08.574731)

What was measured:
[1] = melting temperature; fluorescence melt of hairpins on a sequencing array, two-state fit, raised by 9.35 °C to match UV melts; details: sodium 0.088 M
Outline: (§1)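 Folding enthalpy and melting temperature come from bootstrapped two-state fits to Cy3 fluorescence of library hairpins carrying annealed Cy3 and quencher oligos on a sequenced MiSeq flow cell. Imaging was done in 50 mM Na-HEPES pH 8.0, 25 mM NaCl, stepping by 2.5 °C up to 60 °C, and signals were normalised to pre-quench Cy3 and to control constructs. Results of four replicates were combined by inverse variance, and fitted temperatures were raised by 9.35 °C to match UV melts.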

[2] = folding enthalpy; higher = less favourable; fluorescence melt of hairpins on a sequencing array, two-state fit; details: sodium 0.088 M
Outline: as §1

Sequence	Tm [1]	folding enthalpy [2]
GCGGTATCGAAAGATCGC (((..(((....))))))	47.1 °C	-24.1 kcal/mol
GCCATCGAAAGATGCGGC ((((((....)))..)))	49.2 °C	-16.6 kcal/mol
GCGACGTTCGC ((((...))))	48 °C	-17.3 kcal/mol
GAGTCAGCGAAAGCTCTC (((..(((....))))))	30.1 °C	-11.8 kcal/mol
GCGAAGCGAAAGCCTTGC ((.(.((....)).).))	36.3 °C	-7.85 kcal/mol
GCGTATTCACGC ((((....))))	53 °C	-25.6 kcal/mol
GTTCAGCGAAAGCTAAAC (((.(((....))).)))	37.8 °C	-21.6 kcal/mol
GCTCTTGGAAACAAGGGC ((.((((....)))).))	50.6 °C	-38.5 kcal/mol
GCCGTGCGAAAGCGCTGC ((.(.((....)).).))	49 °C	-19.6 kcal/mol
GACAGGGCGAAAGCCGTC (((..(((....))))))	49.6 °C	-14.1 kcal/mol
GATCTCCCGGGAGATC ((((((....))))))	58.3 °C	-52.9 kcal/mol
GGGGGCGGAAACGCTCCC (((.(((....))).)))	67.6 °C	-32.6 kcal/mol
GCTAAGCGAAAGCAAAGC (((..((....))..)))	40.8 °C	-17.5 kcal/mol
GGCCAAGGAAACTCGGCC ((((.((....)).))))	50.7 °C	-34 kcal/mol
TAGGGGAAACCCTA (((((....)))))	40.2 °C	-15.3 kcal/mol
GATCCAAGGATGGATC ((((((....))))))	47.8 °C	-27.5 kcal/mol
GGATTAGAAATAATCC ((((((....))))))	42.8 °C	-29.3 kcal/mol
GATCATTTTATGATC ((((((...))))))	51.4 °C	-30.4 kcal/mol
GATCAAGCCATTGATC ((((((....))))))	50.5 °C	-48.9 kcal/mol
GGTGACGAAAGTCTACC ((((((....))).)))	49 °C	-21.4 kcal/mol
TTCTGGAAACAGAA (((((....)))))	35.4 °C	-15.6 kcal/mol
GTATGTCGAAAGACTTAC (((.(((....))).)))	45.5 °C	-25.1 kcal/mol
GACAACGAAAGTTCAGTC ((((((....)))..)))	27.6 °C	-14.7 kcal/mol
GGCAGAGGAAACTCTGTC (.(((((....))))).)	49.7 °C	-30.7 kcal/mol

Sequence	Tm [1]	folding enthalpy [2]
GAAGAGCGAAAGCTTTC (((.(((....))))))	31.1 °C	-12.2 kcal/mol
GCACAGCCGAAAGGCTGC (((..(((....))))))	39.9 °C	-6.1 kcal/mol
GATCTGCGTCAGATC ((((((...))))))	49.6 °C	-29.4 kcal/mol
GAGAAGACGAAAGTCCTC (((..(((....))))))	31.4 °C	-13.2 kcal/mol
GATCTTTGCAAGATC ((((((...))))))	46.4 °C	-34.7 kcal/mol
GATCTCATCTGAGATC ((((((....))))))	53.6 °C	-39.9 kcal/mol
GTTTGTCGAAAGACTAAC (((.(((....))).)))	45.8 °C	-23.9 kcal/mol
GTTCAGCGAAAGCTCAAC (((.(((....))).)))	33.2 °C	-15.4 kcal/mol
GGCTACGGAAACGTAGTC (.(((((....))))).)	53.6 °C	-28.9 kcal/mol
GCGATTATTCGC ((((....))))	52.4 °C	-25.1 kcal/mol
GCACTGCGAAAGCAATGC (((.(((....))).)))	51.5 °C	-40.9 kcal/mol
GATCGTTCACACGATC ((((((....))))))	54.5 °C	-40.3 kcal/mol
GTGTACCGAAAGGTCAC (((.(((....))))))	53 °C	-30.5 kcal/mol
GATCAGCGCGCTGATC ((((((....))))))	67.4 °C	-43 kcal/mol
GATGTTGGAAACAATGTC ((..(((....)))..))	31.1 °C	-17.1 kcal/mol
GACCGGCGAAAGCCCGTC (((.(((....))).)))	50.8 °C	-16.9 kcal/mol
GTTTTACGAAAGTACAAC (((.(((....))).)))	35.5 °C	-25.8 kcal/mol
CGATGGCGGAAACGCTCG (((..(((....))))))	38.5 °C	-15.8 kcal/mol
GTGGAGGGAAACTTCCGC (.(((.(....).))).)	35.1 °C	-26.7 kcal/mol
GATCGGTGGCCCGATC ((((((....))))))	57.1 °C	-37.6 kcal/mol
GCATAGCGAAAGCAAGGC ((.(.((....)).).))	37.9 °C	-14 kcal/mol
GGCCACACGAAAGTGGCC (((..(((....))))))	67.5 °C	-39.1 kcal/mol
GATCGACACATCGATC ((((((....))))))	52.4 °C	-38.5 kcal/mol
GCGGGCCCGAAAGGGCGC (((..(((....))))))	58 °C	-8.34 kcal/mol

Sequence	Tm [1]	folding enthalpy [2]
GTCAAGGAAACTTGAC ((((((....))))))	53.5 °C	-29.6 kcal/mol
GCACCGCGAAAGCCGAGC ((.(.((....)).).))	39 °C	-12.9 kcal/mol
GCGATTGGAAACAATTGC ((.((((....)))).))	49.7 °C	-35.4 kcal/mol
GTCCTACGAAAGTACGAC (((.(((....))).)))	35.2 °C	-24.9 kcal/mol
GACCGGGGAAACCCAGTC (((.(((....))).)))	42.8 °C	-23.6 kcal/mol
GATCAACGGGTTGATC ((((((....))))))	56.8 °C	-36.7 kcal/mol
GCGATTGTTCGC ((((....))))	51.6 °C	-24.5 kcal/mol
GGGGCTGGAAACGGCCTC (.(((.(....).))).)	50.2 °C	-20.8 kcal/mol
GGTATCGAAAGATACACC ((((((....)))..)))	42.9 °C	-11.8 kcal/mol
GCTTGGCGAAAGCTAAGC ((((.((....)).))))	64.7 °C	-30 kcal/mol
GCATAAGGAAACTTGTGC (((.(((....))).)))	45.1 °C	-25.8 kcal/mol
GTTTTAGGAAACTGAAAC ((((.((....)).))))	35.2 °C	-22.1 kcal/mol
CGCAAGAAATTGCG (((((....)))))	53.3 °C	-29.6 kcal/mol
GCTGAGAAATCAGC (((((....)))))	53.2 °C	-28.4 kcal/mol
GTTATAGAAATATAAC ((((((....))))))	33.6 °C	-17.1 kcal/mol
GAGTGTGGAAACATACTC ((((.((....)).))))	45.9 °C	-31.9 kcal/mol
GCTGTTTCGAAAGAAAGC (((..(((....))))))	27.6 °C	-15.7 kcal/mol
GGTGGTGGAAACACCATC (.(((((....))))).)	56.2 °C	-26.2 kcal/mol
GGGTTTCGAAAGAACCCC (((.(((....))).)))	51.3 °C	-26.1 kcal/mol
GGTAACGAAAGTTTTACC ((((((....)))..)))	29.7 °C	-9.8 kcal/mol
GCCCTGCGAAAGCATTGC ((..(((....)))..))	29.3 °C	-8.56 kcal/mol
GATCAATTCATTGATC ((((((....))))))	53.1 °C	-50.7 kcal/mol
